According to PMC8436581 (Molecular Diversity, 2021):
Entries after “also recorded” stand apart in the source; their conditions may differ. Where two headings read alike, the source gives them in different places.

Experiments:
α-glycosidase [1] = assay: In vitro α-glycosidase inhibition assay; assay type: biochemical; conditions: ratio of IC50 values against acarbose
α-glycosidase [2] = assay: Enzyme kinetic study; assay type: biochemical; conditions: Lineweaver–Burk plot
In short: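 Double-reciprocal analysis: reciprocal rate (1/V) plotted against reciprocal substrate concentration (1/[S]) at several inhibitor concentrations to assign the inhibition mode; Ki obtained from a secondary plot of inhibitor concentration [I] versus 1/Vi'max.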

α-glycosidase [3] = conditions: cited from earlier work

improvement in potency compared to acarbose (α-glycosidase [1])	SMILES	type of inhibition (α-glycosidase [2])	other results
around 39 fold	O=C(Cn1cc(COc2ccc(-c3nc4ccccc4[nH]3)cc2)nn1)Nc1cnc(-c2ccccc2)s1 [9a, 2-{4-[4-(1H-1,3-benzodiazol-2-yl)phenoxymethyl]-1H-1,2,3-triazol-1-yl}-N-(2-phenyl-1,3-thiazol-5-yl)acetamide]	–	–
–	COc1cc(-c2nc3ccccc3[nH]2)ccc1OCc1cn(CC(=O)Nc2cnc(-c3ccccc3)s2)nn1 [9g, 2-{4-[4-(1H-1,3-benzodiazol-2-yl)-2-methoxyphenoxymethyl]-1H-1,2,3-triazol-1-yl}-N-(2-phenyl-1,3-thiazol-5-yl)acetamide]	uncompetitive inhibitors; also recorded: uncompetitive type of inhibition	–
15 fold	COc1cc(-c2nc3ccccc3[nH]2)ccc1OCc1cn(CC(=O)Nc2cnc(-c3ccc(C)cc3)s2)nn1 [9i, 2-{4-[4-(1H-1,3-benzodiazol-2-yl)-2-methoxyphenoxymethyl]-1H-1,2,3-triazol-1-yl}-N-[2-(4-methylphenyl)-1,3-thiazol-5-yl]acetamide]	–	–
–	O=C(Cn1cc(COc2ccc(-c3nc4ccccc4[nH]3)cc2)nn1)Nc1cnc(-c2ccc(Br)cc2)s1 [9c, 2-{4-[4-(1H-1,3-benzodiazol-2-yl)phenoxymethyl]-1H-1,2,3-triazol-1-yl}-N-[2-(4-bromophenyl)-1,3-thiazol-5-yl]acetamide]	uncompetitive inhibitors; also recorded: uncompetitive type of inhibition	–
–	Cc1ccc(-c2ncc(NC(=O)Cn3cc(COc4ccc(-c5nc6ccc(C)cc6[nH]5)cc4)nn3)s2)cc1 [9m, 2-{4-[4-(6-Methyl-1H-1,3-benzodiazol-2-yl)phenoxymethyl]-1H-1,2,3-triazol-1-yl}-N-[2-(4-methylphenyl)-1,3-thiazol-5-yl]acetamide]	uncompetitive inhibitors; also recorded: uncompetitive type of inhibition	–
–	C[C@H]1O[C@H](O[C@H]2[C@H](O)[C@@H](O)[C@@H](O[C@H]3[C@H](O)[C@@H](O)C(O)O[C@@H]3CO)O[C@@H]2CO)[C@H](O)[C@@H](O)[C@@H]1N[C@H]1C=C(CO)[C@@H](O)[C@H](O)[C@H]1O (stereo partly shown) [Acarbose]	–	IC50 (α-glycosidase [3]; arylthiazole-pyridine derivatives): 856.5 ± 5.6 µM; IC50 (α-glycosidase [3]; benzimidazole bearing bis-Schiff bases): 38.5 µM; IC50 (α-glycosidase [3]; benzimidazole-1,2,3-triazole hybrids): 750 ± 12.5 µM; IC50 (α-glycosidase [3]; benzimidazole-based oxadiazole derivatives): 38.5 ± 0.8 µM; IC50 (α-glycosidase [3]; thiourea derivatives bearing benzimidazole): 774 µM
